Laboratory results published in paper PMC9727339 (Asian Pacific Journal of Cancer Prevention : APJCP, 2022).
Several values for one entry are separate records, joined by “and”; a condition that tells them apart may be missing. Identical values can stand only once. Like-named read-outs stand apart in the source and are kept apart here. Values belong to the molecule of their own block, whether it stands above or below them.

Tests used:
[1] = DPPH radical scavenging, 96-well colorimetric assay; type: biochemical; conditions: read-out: DPPH radical scavenging IC50 value; 30 minutes incubations; mean ± SD, n = 3
[2] = tested on: skin melanoma A375.s2 cell line; assay: Antiproliferation, sulforhodamine B colorimetric bioassay, A375.s2; type: cell-based; conditions: read-out: Cytotoxicity (as of %Control) IC50, A375.s2; 72 h incubations, SRB; mean ± SD, n = 3-4
[3] = tested on: breast carcinoma T47D cell line; assay: Antiproliferation, sulforhodamine B colorimetric bioassay, T47D; type: cell-based; conditions: read-out: Cytotoxicity (as of %Control) IC50, T47D, 72 h incubations, SRB, mean ± SD, n = 3-4
[4] = tested on: breast carcinoma MCF7 cell line; assay: Antiproliferation, sulforhodamine B colorimetric bioassay, MCF7; type: cell-based; conditions: read-out: Cytotoxicity (as of %Control) IC50, MCF7, 72 h incubations, SRB, mean ± SD, n = 3-4
[5] = tested on: normal periodontal ligament fibroblasts (PDL); assay: Cytotoxicity in normal periodontal ligament fibroblasts; type: cell-based
Method in brief: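 Normal periodontal ligament fibroblasts exposed to test compound for 72 h. […] Selectivity index is the compound's IC50 on PDL divided by its IC50 on a given cancer cell line.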

[6] = tested on: Nitric oxide synthase / NO in LPS prompted RAW264.7 macrophages; type: cell-based; conditions: mean ± SD, n = 3

IC50 [1]: 3.37 µM
SMILES: O=C1O[C@H]([C@@H](O)CO)C(O)=C1O [Ascorbic acid, ascorbic acid]

SMILES: N.N.[Cl][Pt][Cl] [Cisplatin, cisplatin]
IC50 [2]: 0.7 ± 0.1 µM
IC50 [3]: 45.1 ± 7.84 µM
IC50 ([3]; listed as cisplatin): 45.2 µM and 45 µM
IC50 [4]: 92.6 ± 12.5 µM
IC50 ([4]; listed as cisplatin): 92.6 µM
IC50 PDL Fibro ([5]; 72h incubations, mean ± SD, n = 3): (0.21 ± 0.04) µg/mL
IC50 ([5]; read-out: IC50 PDL Fibro, 72h incubations, mean ± SD, n = 3): 0.71 ± 0.13 µM

IC50 ([6]; Mus musculus, RAW264.7, 24 h, read-out: NOS- IC50 value (NO scavenging/antiinflammation), LPS prompted RAW264.7, 24h incubations, Griess assay): 55.1 µM and 26.9 µg/mL
IC50 ([6]; read-out: NOS- IC50 value (NO scavenging/antiinflammation), LPS prompted RAW264.7, 24h incubations, Griess assay): 55.1 ± 2.25 µM
SMILES: COc1ccc2c(c1)c(CC(=O)O)c(C)n2C(=O)c1ccc(Cl)cc1 [Indomethacin, indomethacin]
